Reference: article PMC7227796 (ACS chemical neuroscience, 2020)
Like-named read-outs stand apart in the source and are kept apart here.

How the values were obtained:
GluK3 = GluK3 (Rattus norvegicus, UniProt P42264); experiment: Radioligand binding at recombinant homomeric GluK3
Outline: (§1)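 Membranes from sf9 cells expressing rat homomeric GluK1, GluK2 or GluK3 were incubated in 50 mM Tris-HCl, pH 7.1, for 2 h at 4 °C. Radioligand was [3H]-(S)-NF608 for GluK1 and [3H]kainic acid for GluK2 and GluK3. Samples were filtered on GF/B, washed twice with ice-cold buffer, dried for 1 h at 70 °C and counted by scintillation. Ki came from 12–16-point triplicate curves. Single-point % specific binding is mean ± SD of three experiments, at 10 μM test compound where stated.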

native AMPA receptors = experiment: Radioligand binding at native AMPA receptors; settings: rat synaptosomes, [3H]AMPA; for IC50: read-out: AMPA IC50, native iGluRs (synaptosomes)
Outline: (§2)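 Rat cortical synaptosomal membranes were labelled with 5 nM [3H]AMPA (AMPA), 5 nM [3H]KA (KA) or [3H]CGP39653 (NMDA). Test compound was run at 12–16 concentrations in triplicate, with three to six independent experiments. Cpm were fitted by nonlinear regression. Values are reported as pIC50 for AMPA and KA and as pKi for NMDA, each as mean with SEM.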

native KA receptors = experiment: Radioligand binding at native KA receptors; settings: rat synaptosomes, [3H]KA
Outline: as §2

native NMDA receptors = experiment: Radioligand binding at native NMDA receptors; set-up: species or system rat; settings: rat synaptosomes, [3H]CGP-39653; for Ki: read-out: NMDA Ki, native iGluRs (synaptosomes)
Outline: as §2

GluK2 = GluK2 (Rattus norvegicus, UniProt P42260); experiment: Radioligand binding at recombinant homomeric GluK2; settings: for GluK2 % specific binding (Table 5): mean ± SD, ligand concentration not given
Sequence of GluK2 (P42260 32-908): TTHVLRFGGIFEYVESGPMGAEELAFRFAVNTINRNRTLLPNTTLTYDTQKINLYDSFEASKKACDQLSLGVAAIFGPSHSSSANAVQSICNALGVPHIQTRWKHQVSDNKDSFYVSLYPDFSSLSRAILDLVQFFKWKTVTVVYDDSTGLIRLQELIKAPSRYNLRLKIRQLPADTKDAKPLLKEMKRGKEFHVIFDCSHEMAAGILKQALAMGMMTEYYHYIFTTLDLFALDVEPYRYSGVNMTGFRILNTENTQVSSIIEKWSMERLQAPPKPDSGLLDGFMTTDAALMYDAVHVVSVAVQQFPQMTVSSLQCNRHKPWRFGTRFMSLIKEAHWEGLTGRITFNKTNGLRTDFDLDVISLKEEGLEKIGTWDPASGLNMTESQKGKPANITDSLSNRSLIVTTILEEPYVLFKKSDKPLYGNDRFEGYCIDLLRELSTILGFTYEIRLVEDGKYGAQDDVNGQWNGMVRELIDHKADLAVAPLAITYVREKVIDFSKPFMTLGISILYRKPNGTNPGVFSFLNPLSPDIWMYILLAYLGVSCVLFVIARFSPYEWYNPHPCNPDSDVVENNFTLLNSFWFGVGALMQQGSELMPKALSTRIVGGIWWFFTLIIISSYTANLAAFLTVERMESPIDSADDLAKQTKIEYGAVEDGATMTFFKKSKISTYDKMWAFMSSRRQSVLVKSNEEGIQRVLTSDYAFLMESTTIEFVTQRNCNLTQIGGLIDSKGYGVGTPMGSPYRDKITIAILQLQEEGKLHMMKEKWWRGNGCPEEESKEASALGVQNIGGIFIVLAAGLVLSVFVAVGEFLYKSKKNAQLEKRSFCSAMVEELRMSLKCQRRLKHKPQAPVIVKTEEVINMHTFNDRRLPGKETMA
Outline: as §1

GluK1 = GluK1 (Rattus norvegicus, UniProt P22756); experiment: Radioligand binding at recombinant homomeric GluK1
Sequence of GluK1 (P22756 31-920 isoform P22756-4 limits assumed): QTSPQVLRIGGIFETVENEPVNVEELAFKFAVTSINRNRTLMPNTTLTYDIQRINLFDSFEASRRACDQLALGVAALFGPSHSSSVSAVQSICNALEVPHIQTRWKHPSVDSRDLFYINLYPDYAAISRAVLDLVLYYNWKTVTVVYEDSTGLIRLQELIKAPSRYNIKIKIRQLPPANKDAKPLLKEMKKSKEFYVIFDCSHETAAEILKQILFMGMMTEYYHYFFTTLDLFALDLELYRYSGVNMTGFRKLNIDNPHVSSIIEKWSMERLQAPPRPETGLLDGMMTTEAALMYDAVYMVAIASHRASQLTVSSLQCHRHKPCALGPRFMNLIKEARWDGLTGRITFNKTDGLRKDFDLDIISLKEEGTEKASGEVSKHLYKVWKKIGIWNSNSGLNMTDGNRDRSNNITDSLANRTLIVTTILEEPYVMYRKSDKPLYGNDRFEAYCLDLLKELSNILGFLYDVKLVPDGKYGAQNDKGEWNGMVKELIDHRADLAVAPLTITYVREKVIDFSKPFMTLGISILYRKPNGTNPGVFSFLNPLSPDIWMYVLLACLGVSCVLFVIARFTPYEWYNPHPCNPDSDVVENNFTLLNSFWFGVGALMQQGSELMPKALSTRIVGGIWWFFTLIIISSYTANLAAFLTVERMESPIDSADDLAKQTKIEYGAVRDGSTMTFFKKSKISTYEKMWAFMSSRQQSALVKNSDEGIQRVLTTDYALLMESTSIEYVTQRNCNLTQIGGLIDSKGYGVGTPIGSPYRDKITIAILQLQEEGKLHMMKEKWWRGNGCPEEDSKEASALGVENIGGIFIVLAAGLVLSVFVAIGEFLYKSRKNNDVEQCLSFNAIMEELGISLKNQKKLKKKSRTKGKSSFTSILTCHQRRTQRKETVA
Outline: as §1

[1] = read-out: GluK3 Ki, cloned homomeric iGluRs, [3H]KA, mean ± SEM
[2] = read-out: GluK2 Ki, cloned homomeric iGluRs, [3H]KA, mean ± SEM

Sequence of GluK3 (P42264 32-919): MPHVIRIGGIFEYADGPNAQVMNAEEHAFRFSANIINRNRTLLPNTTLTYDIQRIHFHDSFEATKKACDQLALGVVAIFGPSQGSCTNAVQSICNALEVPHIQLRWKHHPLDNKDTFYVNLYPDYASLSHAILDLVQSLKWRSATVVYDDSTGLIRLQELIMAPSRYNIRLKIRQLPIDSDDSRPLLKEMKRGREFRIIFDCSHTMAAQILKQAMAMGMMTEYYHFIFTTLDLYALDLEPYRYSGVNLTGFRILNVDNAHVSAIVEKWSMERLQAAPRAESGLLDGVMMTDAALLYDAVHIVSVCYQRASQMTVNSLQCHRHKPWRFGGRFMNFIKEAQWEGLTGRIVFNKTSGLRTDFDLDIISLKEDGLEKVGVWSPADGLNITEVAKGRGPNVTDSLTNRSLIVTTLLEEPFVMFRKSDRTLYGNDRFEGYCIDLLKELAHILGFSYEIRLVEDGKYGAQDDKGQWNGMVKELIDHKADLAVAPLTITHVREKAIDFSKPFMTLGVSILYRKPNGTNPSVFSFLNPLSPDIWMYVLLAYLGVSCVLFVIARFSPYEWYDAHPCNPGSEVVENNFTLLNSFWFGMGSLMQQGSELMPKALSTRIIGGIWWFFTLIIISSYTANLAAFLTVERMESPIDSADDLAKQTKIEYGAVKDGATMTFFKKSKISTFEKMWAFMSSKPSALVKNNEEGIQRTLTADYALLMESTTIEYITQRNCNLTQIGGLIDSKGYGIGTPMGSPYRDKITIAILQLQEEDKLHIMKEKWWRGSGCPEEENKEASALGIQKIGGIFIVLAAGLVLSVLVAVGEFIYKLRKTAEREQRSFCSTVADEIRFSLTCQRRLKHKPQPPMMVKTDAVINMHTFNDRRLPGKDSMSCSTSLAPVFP

Q: Cl.Cl.Nc1cc(C(=O)O)cc([C@H]2CCN[C@@H]2C(=O)O)c1 (racemic) [(±)-5j, (±)-2,3-trans-(3-Amino-5-carboxyphenyl)pyrrolidine-2-carboxylic acid dihydrochloride] was tested. Which Ki (GluK3; [1]) did it give?
A: 19.3 ± 0.9 µM

Q: What about the “AMPA pIC50 with SEM (in brackets)” value (native AMPA receptors) of the same molecule?
A: 4.29±0.07

Q: And the IC50 (native AMPA receptors)?
A: 52 µM

Q: And the “KA IC50, native iGluRs (synaptosomes)” value (native KA receptors)?
A: 86 µM

Q: What about the “KA pIC50 with SEM (in brackets)” value (native KA receptors) of the same molecule?
A: 4.07±0.04

Q: What about the “NMDA pKi with SEM (in brackets)” value (native NMDA receptors) of the same molecule?
A: 4.87±0.05

Q: And the Ki (native NMDA receptors)?
A: 14 µM

Q: And the Ki (GluK2; [2])?
A: > 100 µM

Q: How did the Ki (GluK3; [1]) turn out when Cc1ccc(S(=O)(=O)Nc2cc(C(=O)O)cc([C@H]3CCN[C@@H]3C(=O)O)c2)cc1.Cl (racemic) [(±)-5k, (±)-2,3-trans-(3-Carboxy-5-((4-methylphenyl)sulfonamido)phenyl)pyrrolidine-2-carboxylic acid hydrochloride] was run?
A: 10.9 ± 0.5 µM

Q: And the “AMPA pIC50 with SEM (in brackets)” value (native AMPA receptors)?
A: 4.65±0.09

Q: And the IC50 (native AMPA receptors)?
A: 23 µM

Q: And the “KA IC50, native iGluRs (synaptosomes)” value (native KA receptors)?
A: >100 µM

Q: And the “NMDA pKi with SEM (in brackets)” value (native NMDA receptors)?
A: 4.82±0.03

Q: What about the Ki (native NMDA receptors) of the same molecule?
A: 15 µM

Q: What about the Ki (GluK2; [2]) of the same molecule?
A: 19 µM

Q: Cl.O=C(O)c1cc(NS(=O)(=O)c2ccccn2)cc([C@H]2CCN[C@@H]2C(=O)O)c1 (racemic) [(±)-5l, (±)-2,3-trans-3-(3-Carboxy-5-(pyridine-2-sulfonamido)phenyl)pyrrolidine-2-carboxylic acid hydrochloride] was tested. Which Ki (GluK3; [1]) did it give?
A: 14 ± 0.9 µM

Q: What about the “AMPA pIC50 with SEM (in brackets)” value (native AMPA receptors) of the same molecule?
A: 4.57±0.04

Q: And the IC50 (native AMPA receptors)?
A: 27 µM

Q: And the “KA IC50, native iGluRs (synaptosomes)” value (native KA receptors)?
A: >100 µM

Q: What about the “NMDA pKi with SEM (in brackets)” value (native NMDA receptors) of the same molecule?
A: 4.46±0.08

Q: And the Ki (native NMDA receptors)?
A: 36 µM

Q: What about the Ki (GluK2; [2]) of the same molecule?
A: ~100 µM

Q: How did the Ki (GluK3; [1]) turn out when Cl.O=C(O)c1cc(NC(=O)c2ccccc2)cc([C@H]2CCN[C@@H]2C(=O)O)c1 (racemic) [(±)-5m, (±)-2,3-trans-3-(3-Benzamido-5-carboxyphenyl)pyrrolidine-2-carboxylic acid hydrochloride] was run?
A: 3.95 ± 0.2 µM

Q: And the “AMPA pIC50 with SEM (in brackets)” value (native AMPA receptors)?
A: 4.63±0.04

Q: What about the IC50 (native AMPA receptors) of the same molecule?
A: 24 µM

Q: And the “KA IC50, native iGluRs (synaptosomes)” value (native KA receptors)?
A: 16 µM

Q: And the “KA pIC50 with SEM (in brackets)” value (native KA receptors)?
A: 4.81±0.03

Q: What about the “NMDA pKi with SEM (in brackets)” value (native NMDA receptors) of the same molecule?
A: 5.16±0.04

Q: And the Ki (native NMDA receptors)?
A: 6.9 µM

Q: What about the Ki (GluK2; [2]) of the same molecule?
A: ~100 µM

Q: How did the Ki (GluK3) turn out when Cl.O=C(O)c1cc(Br)cc([C@H]2CCN[C@@H]2C(=O)O)c1 [5b, (2S,3R)-3-(3-Bromo-5-carboxyphenyl)pyrrolidine-2-carboxylic acid hydrochloride] was run?
A: 2.42 ± 0.11 µM

Q: And the “AMPA pIC50 with SEM (in brackets)” value (native AMPA receptors)?
A: 4.60 ± 0.04

Q: What about the IC50 (native AMPA receptors) of the same molecule?
A: 26 µM

Q: What about the “KA IC50, native iGluRs (synaptosomes)” value (native KA receptors) of the same molecule?
A: 10 µM

Q: What about the “KA pIC50 with SEM (in brackets)” value (native KA receptors) of the same molecule?
A: 4.99 ± 0.04

Q: And the “NMDA pKi with SEM (in brackets)” value (native NMDA receptors)?
A: 5.63 ±0.05

Q: What about the Ki (native NMDA receptors) of the same molecule?
A: 2.4 µM

Q: What about the Ki (GluK2) of the same molecule?
A: > 100 µM

Q: What about the Ki (GluK1) of the same molecule?
A: 5.88 ± 0.6 µM

Q: Which results are given for Cl.O=C(O)c1cc([C@H]2CCN[C@@H]2C(=O)O)cc(Br)c1Cl [6a, (2S,3R)-3-(3-Bromo-5-carboxy-4-chlorophenyl)pyrrolidine-2-carboxylic acid hydrochloride]?
A: Ki (GluK3): ≥ 100 µM; IC50 (native AMPA receptors): > 100 µM; KA IC50, native iGluRs (synaptosomes) (native KA receptors): >100 µM; Ki (native NMDA receptors): 1 to 10 µM; Ki (GluK2): ≥ 100 µM; Ki (GluK1): ≥ 100 µM

Q: With CNCC[C@@H]1CN[C@H](C(=O)O)[C@H]1c1cccc(C(=O)O)c1 [9b, (2S,3R,4S)-3-(3-Carboxyphenyl)-4-(2-(methylamino)ethyl)pyrrolidine-2-carboxylic acid] as the molecule, how does the Ki (GluK3) read?
A: > 100 µM

Q: What about the “GluK3 % specific binding (Table 5)” value (GluK3; [3H]KA, mean ± SD, ligand concentration not given) of the same molecule?
A: 83 ± 6%

Q: And the “AMPA pIC50 with SEM (in brackets)” value (native AMPA receptors)?
A: 4.16 ± 0.02

Q: What about the IC50 (native AMPA receptors) of the same molecule?
A: 69 µM

Q: What about the “KA IC50, native iGluRs (synaptosomes)” value (native KA receptors) of the same molecule?
A: >100 µM

Q: And the Ki (native NMDA receptors)?
A: > 100 µM

Q: What about the Ki (GluK2) of the same molecule?
A: > 100 µM

Q: What about the “GluK2 % specific binding (Table 5)” value (GluK2; [3H]KA) of the same molecule?
A: 99 ± 6%

Q: What about the Ki (GluK1) of the same molecule?
A: ~10 µM

Q: What about the “GluK1 % specific binding (Table 5)” value (GluK1; [3H]NF608, mean ± SD, ligand concentration not given) of the same molecule?
A: 50 ± 6%

Q: What does the source list for O=C(O)c1cccc([C@H]2[C@H](CCNCc3ccccc3)CN[C@@H]2C(=O)O)c1 [9c, (2S,3R,4S)-4-(2-(Benzylamino)ethyl)-3-(3-carboxyphenyl)pyrrolidine-2-carboxylic acid]?
A: Ki (GluK3): 2.46 ± 0.54 µM; AMPA pIC50 with SEM (in brackets) (native AMPA receptors): 4.83 ± 0.05; IC50 (native AMPA receptors): 15 µM; Ki (native NMDA receptors): > 100 µM; Ki (GluK2): > 100 µM; GluK2 % specific binding (Table 5) (GluK2; [3H]KA): 86 ± 6%; Ki (GluK1): 2.98 ± 0.96 µM
